Consider 37 sequences from the array DNA melting data of Ke et al. (doi:10.1101/2024.01.08.574731).

A short description of data set [1]: folding enthalpy; higher = less favourable; fluorescence melt of hairpins on a sequencing array, two-state fit. The conditions noted are these: sodium 0.088 M. Put shortly:
(§1)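 Cy3 fluorescence of library hairpins on a sequenced MiSeq flow cell, with annealed Cy3 and quencher oligos, was imaged in 50 mM Na-HEPES pH 8.0, 25 mM NaCl in 2.5 °C steps up to 60 °C. Signals were normalised to pre-quench Cy3 and to control variants. Melting temperature and folding enthalpy came from bootstrapped two-state fits, inverse-variance combined over four replicates. Fitted temperatures were raised by 9.35 °C to match UV melts.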

Data set [2] can be described thus: melting temperature; fluorescence melt of hairpins on a sequencing array, two-state fit, raised by 9.35 °C to match UV melts. The conditions noted are these: sodium 0.088 M. Put shortly: as §1

On to GCCCAGGGAAACCCGGAC (.((.((....)).)).), for which the folding enthalpy in data set [1] was -4.63 kcal/mol. The Tm in data set [2] turned out to be 28.6 °C.

ATTCCGAAAGGAAT (((((....))))): in data set [1], the folding enthalpy was -20.8 kcal/mol. In data set [2], the Tm stood at 52.4 °C.

As to GCAGCCGGAAACAGCTGC (((((.(....).))))), the folding enthalpy in data set [1] was -40.9 kcal/mol. The Tm in data set [2] is 55.7 °C.

As to GATCAACGATTGATC ((((((...)))))), the folding enthalpy in data set [1] was -19.8 kcal/mol. Also, the Tm in data set [2] was found to be 36.3 °C.

GATCATAGGGATGATC ((((((....)))))): in data set [1], the folding enthalpy was -34.1 kcal/mol. The Tm in data set [2] is 47.3 °C.

On to GATCAGCTTTCTGATC ((((((....)))))), for which the folding enthalpy in data set [1] was -35 kcal/mol. Moreover, the Tm in data set [2] was found to be 50.5 °C.

GAATCACGAAAGTGTTC (((.(((....)))))): the folding enthalpy in data set [1] is -15.5 kcal/mol. The Tm in data set [2] worked out at 39.3 °C.

As to GTACATGGAAACATGTGC (.(((((....))))).), the folding enthalpy in data set [1] is -22.7 kcal/mol. For the same sequence, in data set [2], the Tm was 48.6 °C.

For GCTGTTTCGAAAGAAAGC (((..(((....)))))), the folding enthalpy in data set [1] is -15.7 kcal/mol. Moreover, the Tm in data set [2] came out at 27.6 °C.

As to GGAGGCGGAAACGCCTTC (.(((((....))))).), the folding enthalpy in data set [1] is -14.9 kcal/mol. Further, in data set [2], the Tm is 57.5 °C.

Take GCGAAAATCGC ((((...)))): the folding enthalpy in data set [1] was -14.1 kcal/mol. In addition, the Tm in data set [2] is 45 °C.

For GGTTCTGGAAACAAAACC ((((.((....)).)))), the folding enthalpy in data set [1] is -16.3 kcal/mol. In addition, in data set [2], the Tm was found to be 28.5 °C.

In the case of GTGGTCGAAAGACAGCAC ((((((....)))..))), the folding enthalpy in data set [1] is -16.9 kcal/mol. Also, in data set [2], the Tm is 40.6 °C.

For GGCTAGCGAAAGCTCGCC (((.(((....))).))), in data set [1], the folding enthalpy is -36.3 kcal/mol. Also, the Tm in data set [2] amounted to 58.8 °C.

Consider GATCCGCGAAAGCGCATC (((.(((....))).))), for which the folding enthalpy in data set [1] was -14.1 kcal/mol. Further, in data set [2], the Tm was determined as 36.5 °C.

As to GTCTTGGGAAACTGAGAC ((((..(....)..)))), the folding enthalpy in data set [1] was -23.8 kcal/mol. The Tm in data set [2] was 35.1 °C.

Regarding GATCGGCATTCCGATC ((((((....)))))), in data set [1], the folding enthalpy is -37.6 kcal/mol. Besides, the Tm in data set [2] worked out at 57 °C.

GTCAAGCGAAAGCTCGAC (((.(((....))).))): the folding enthalpy in data set [1] was -30.3 kcal/mol. Also, the Tm in data set [2] worked out at 49.7 °C.

For the sequence GGCTACGGAAACGTAGTC (.(((((....))))).), in data set [1], the folding enthalpy is -28.9 kcal/mol. Moreover, the Tm in data set [2] was 53.6 °C.

GATCCTTAAAGGATC ((((((...)))))): the folding enthalpy in data set [1] was -33.7 kcal/mol. In addition, in data set [2], the Tm was 51.7 °C.

As to GATCAACGTATTGATC ((((((....)))))), the folding enthalpy in data set [1] was -26.9 kcal/mol. In data set [2], the Tm amounted to 44.1 °C.

As to GTCGCGGCGAAAGCCGAC (((..(((....)))))), in data set [1], the folding enthalpy was -7.7 kcal/mol. Moreover, the Tm in data set [2] was determined as 42.2 °C.

For the sequence GATCCCATGAGGGATC ((((((....)))))), the folding enthalpy in data set [1] is -30.3 kcal/mol. Further, the Tm in data set [2] stood at 61.4 °C.

On to GATCATTATGATGATC ((((((....)))))), for which the folding enthalpy in data set [1] is -43.7 kcal/mol. In addition, in data set [2], the Tm came to 48.6 °C.

Take GTGATCGCGAAAGCGCAC (((..(((....)))))): in data set [1], the folding enthalpy is -12.6 kcal/mol. Also, the Tm in data set [2] was found to be 35.6 °C.

GCCGGCGAAAGCCCAGGC ((((((....)))..))): the folding enthalpy in data set [1] was -19.4 kcal/mol. Moreover, in data set [2], the Tm was 57.5 °C.

As for GATCTGAAAGCAGATC ((((((....)))))), the folding enthalpy in data set [1] was -26.4 kcal/mol. For the same sequence, the Tm in data set [2] worked out at 42.1 °C.

For GTTATTGGAAACAGTAAC ((((.((....)).)))), in data set [1], the folding enthalpy was -27.5 kcal/mol. In data set [2], the Tm came to 33.4 °C.

AGTCGGAAACGACT (((((....))))): in data set [1], the folding enthalpy was -20.1 kcal/mol. Further, in data set [2], the Tm was 54.3 °C.

As to GACGGAGGAAACTCCATC ((.((((....)))).)), the folding enthalpy in data set [1] was -16.8 kcal/mol. The Tm in data set [2] came to 33.6 °C.

Turning to GATCGATCGTTCGATC ((((((....)))))), the folding enthalpy in data set [1] was -36 kcal/mol. In data set [2], the Tm stood at 53.5 °C.

Take GACCTCGCGAAAGCGGTC (((..(((....)))))): the folding enthalpy in data set [1] was -12.3 kcal/mol. For the same sequence, the Tm in data set [2] amounted to 42.3 °C.

For GATCGCCCATGCGATC ((((((....)))))), the folding enthalpy in data set [1] is -36.2 kcal/mol. Besides, the Tm in data set [2] stood at 67.6 °C.

With GATCGACACATCGATC ((((((....)))))), the folding enthalpy in data set [1] is -38.5 kcal/mol. The Tm in data set [2] was 52.4 °C.

With GCTTCAGGAAACTAAAGC ((((.((....)).)))), the folding enthalpy in data set [1] was -26.3 kcal/mol. For the same sequence, the Tm in data set [2] amounted to 28.7 °C.

In the case of GTAATGGGAAACCATTAC (((((((....))))))), in data set [1], the folding enthalpy was -45.5 kcal/mol. The Tm in data set [2] was found to be 53.4 °C.

With GATCACGACTGTGATC ((((((....)))))), in data set [1], the folding enthalpy was -37.1 kcal/mol. In addition, the Tm in data set [2] amounted to 64 °C.
